HePTP inhibitor = inhibitors of human HePTP phosphatase, primary screen, biochemical, absorbance, leukemia target | actives 0.64% (n = 110,000) | inhibition, % at 20 µM | Tyrosine-protein phosphatase non-receptor type 7 (Homo sapiens), P35236 | recombinant HePTP phosphatase activity, OD absorbance; in the data active = inhibition above about 50%; inconclusive = no clear call, values can overlap the other calls
FXIIa inh mix = human factor XIIa inhibitors, primary screen, biochemical, pooled compound mixtures, fluorogenic substrate; Coagulation factor XII (Homo sapiens), P00748; purified FXIIa; inhibition, % at 5 µM; actives 0.2% (n = 62,000); AID 684, 2007
BAP1 block = inhibitors of BAP1 deubiquitinase, primary screen, biochemical, Ub-AMC fluorescence, kinetic; AID 436, 2006; actives 0.48% (n = 72,000); Ubiquitin carboxyl-terminal hydrolase BAP1 (Homo sapiens), Q92560; calls only at 20 µM; recombinant BAP1, Ub-AMC hydrolysis fluorescence kinetic; active compounds read low;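 active = activity remaining at or below 50% of control, provided the compound also passes the data quality filters; inactive = the rest, including low values that fail the filters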
AP ELISA ortho = alternative complement pathway inhibitors, primary screen, biochemical, ELISA, human serum, orthogonally pooled compounds. LPS-coated ELISA, C3 deposition; tested in compound mixtures. inhibition, % at 5 µM. actives 0.08% (n = 62,000). AID 1235, 2008;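 active = inhibition above 30% in each of the two pooled mixtures holding the compound, so the lower value exceeds 30%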
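Test system: human serum complement alternative pathway, C3 deposition onto LPS / Medium: Mg2+-EGTA GVB++ buffer containing human serum at 1:15 dilution / Probe or stimulus: Plate-bound LPS / Times: 1 h at 37 °C / Signal: ELISA with HRP anti-human C3 antibody, TMB substrate, absorbance 450 nm / Measure: percent inhibition / Repeats: two pool placements per compound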
FXIa mix inh = FXIa protease inhibitors in compound pools, primary screen, biochemical, 10-compound mixtures | purified FXIa, fluorogenic substrate, pooled mixtures | Coagulation factor XI (Homo sapiens), P03951 | actives 0.19% (n = 62,000) | inhibition, % at 5 µM;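 also: each value is inhibition by a whole ten-compound pool holding the compound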
Target sequence (P03951 19-387 limits assumed): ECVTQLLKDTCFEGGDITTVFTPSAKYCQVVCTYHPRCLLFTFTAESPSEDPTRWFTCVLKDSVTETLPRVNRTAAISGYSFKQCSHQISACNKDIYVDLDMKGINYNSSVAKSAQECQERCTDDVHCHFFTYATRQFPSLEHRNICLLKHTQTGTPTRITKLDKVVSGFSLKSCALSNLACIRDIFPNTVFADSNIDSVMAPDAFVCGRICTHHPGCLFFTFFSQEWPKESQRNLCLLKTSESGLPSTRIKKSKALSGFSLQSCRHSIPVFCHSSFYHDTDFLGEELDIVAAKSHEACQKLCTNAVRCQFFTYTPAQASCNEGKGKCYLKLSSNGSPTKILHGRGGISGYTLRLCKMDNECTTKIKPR
Target sequence (P03951 388-625 limits assumed): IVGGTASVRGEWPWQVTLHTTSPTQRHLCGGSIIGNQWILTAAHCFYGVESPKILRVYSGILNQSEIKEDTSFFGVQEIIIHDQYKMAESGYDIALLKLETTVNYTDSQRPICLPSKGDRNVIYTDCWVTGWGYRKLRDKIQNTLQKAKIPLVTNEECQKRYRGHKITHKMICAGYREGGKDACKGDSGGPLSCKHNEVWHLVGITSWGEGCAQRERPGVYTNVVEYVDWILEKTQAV
BAP1 inh confirm = BAP1 deubiquitinase inhibitors, hit retest, confirmation, orthogonal assay, biochemical, Ub-ethyl ester substrate, HPLC readout | purified BAP1, Ub-ethyl ester hydrolysis; active compounds read low | % of control activity, % at 20 µM | shares compounds with BAP1 block | actives 8% (n = 310);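 active = percent of control activity at or below 60%; inconclusive = HPLC trace unusable from injection failure or solvent front hiding peaks; inactive = the rest, plus ubiquitin peak ratio over a set limit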
Numbers stand for hits; 0 = inactive; ? = inconclusive; - = no result shown; + = active, no number. Most compounds without a hit are left out; they make up all but 1% or so of the library. Rule as the data show it, unless noted: active = inhibition above about 20% (passing the limit was not always enough); inactive = the rest.

SMILES	HePTP inhibitor	FXIIa inh mix	BAP1 block	AP ELISA ortho	FXIa mix inh	BAP1 inh confirm
COc1ccc(N2C(=O)/C(=C/c3ccc(I)o3)SC2=S)cc1	0	-	-	-	-	-
O=C(NC(c1ccccc1)c1ccccc1)C(c1ccccc1)N1CCOCC1 (stereo unspecified)	-	-	0	-	-	-
Cc1ccc(-n2ncc3c(=O)n(CC(=O)Nc4cccc(Cl)c4)cnc32)cc1C	0	0	+	0	0	0
O=C1c2ccccc2-c2ccc(S(=O)(=O)N3CCOCC3)cc21	0	-	-	-	-	-
COc1ccc(NC(=O)c2ccc(C)c([N+](=O)[O-])c2)cc1	0	-	-	-	-	-
O=C(/C=C/c1ccco1)Nc1ccccc1-c1ccccc1	0	-	-	-	-	-
NNc1nc(N2CCCCC2)nc(N2CCCCC2)n1	0	-	-	-	-	-
Cn1cnnc1SCC(=O)Nc1ccc2nc(SCc3ccccc3)sc2c1	0	0	0	0	0	-
C=CCn1c(SCCCCCC)nc(O)cc1=O	-	-	+	-	-	0
CC(=O)C1=C(O)C(=O)N(CCN2CCNCC2)C1c1cccc(F)c1 (stereo unspecified)	0	-	-	-	-	-
CCCCCCn1c(-c2ccco2)nc2oc3cc(OC)ccc3c(=O)c2c1=O	0	0	+	0	0	0
CCOC(=O)c1c(NC(=O)CSc2nnc(CNc3ccc(F)cc3)o2)sc(C)c1C	0	0	+	0	0	?
O=C1NC(=Nc2ccc(O)cc2)S/C1=C\c1ccc(Cl)cc1	0	-	-	-	-	-
COc1cc(OC)cc(C(=O)Nc2cc3oc4ccccc4c3cc2OC)c1	0	-	-	-	-	-
CC1(C)CC(=O)C2=C(C1)Nc1ccccc1NC2c1cccc(Br)c1 (stereo unspecified)	0	-	-	-	-	-
N#Cc1c(Nc2ccc(F)cc2)ccnc1N	0	-	-	-	-	-
O=C(c1cc2ccccc2o1)c1cccs1	0	0	0	0	0	-
O=C(c1cccs1)c1ccc(-c2cccs2)s1	0	0	+	0	0	0
CCC(=O)Nc1ccc(NC(=O)CSc2nnc(C(C)C)n2C)cc1	0	0	0	0	0	-
O=S(=O)(c1ccc2c(c1)oc1ccccc12)N1CCOCC1	0	0	+	0	0	0
CCOC(=O)N1CCC(NC(=O)c2ccc3c(c2)sc2nc(-c4ccccc4)cn23)CC1	0	0	+	0	0	0
Cc1ccc(Cl)cc1N1CCN(C(c2ccc(C#N)cc2)c2nnnn2C2CCCC2)CC1 (stereo unspecified)	0	0	+	0	0	0
CCN1C(=O)/C(=C\c2ccccc2OCCOCCOc2ccc(C)cc2)SC1=S	0	-	-	-	-	-
COc1ccccc1OCc1ccc(C(=O)n2nc(C)c(Cl)c2C)o1	0	0	+	0	0	0
COc1ccccc1NC(=O)Nc1c(C)n(C)n(-c2ccccc2)c1=O	0	0	+	0	0	0
SMILES	HePTP inhibitor	FXIIa inh mix	BAP1 block	AP ELISA ortho	FXIa mix inh	BAP1 inh confirm
CC1Cc2ccccc2N1C(=O)c1cc2c(=O)n3ccccc3nc2n1C (stereo unspecified)	0	0	+	0	0	0
Cc1cccn2c(=O)c3cc(C(=O)N4CCc5ccccc54)n(C)c3nc12	0	0	+	0	0	0
CN(C)c1ccc(-c2nn3c(-c4ccc(Cl)cc4Cl)nnc3s2)cc1	-	0	+	0	0	0
c1ccc(-c2nnc3sc(-c4csc5c4CCCC5)nn23)cc1	0	0	+	0	0	59.4
COc1ccc(CNS(=O)(=O)c2ccc(S(=O)(=O)N3CCCCC3)cc2)cc1	0	0	+	0	0	?
O=C(N/N=C/c1ccc2c(c1)OCO2)c1ccccn1	0	-	-	-	-	-
Cc1ccc2cc(CN(Cc3ccc(F)cc3)Cc3nnnn3C3CCCC3)c(=O)[nH]c2c1	0	0	+	0	0	0
COc1ccc(NC(=O)c2c(NC(=O)CNCc3ccco3)sc3c2CCC3)c(OC)c1	0	0	+	0	0	?
CCc1ccc(N/C(SCc2cccc(F)c2)=C(/C#N)C(=O)NCc2ccco2)cc1	0	0	+	0	0	0
Cc1cccc(OCC(=O)Nc2ccc(N3CCN(S(C)(=O)=O)CC3)cc2)c1C	0	0	+	0	0	0
O=C(c1ccccc1F)N1CCN(C2CC3CCC2C3)CC1 (stereo unspecified)	0	-	-	-	-	-
CCCCNC(=O)c1cc2nc(-c3ccc(OCC)cc3)cc(C)n2n1	0	-	-	-	-	-
Cc1ccc2cc(CN(Cc3ccccc3)Cc3nnnn3C3CCCC3)c(=O)[nH]c2c1	0	0	+	0	0	0
O=C(Nc1nc(-c2nc3ccccc3s2)cs1)c1ccc(S(=O)(=O)N2CCOCC2)cc1	0	0	+	0	0	0
COc1ccc(Br)cc1/C=c1\sc2nc(-c3ccco3)nn2c1=O	-	0	+	0	0	0
N#Cc1c(NC(=O)CN2CCN(S(=O)(=O)c3ccc4c(c3)OCCO4)CC2)sc2c1CCC2	0	0	+	0	0	0
CCOc1cc(C2C3=C(CC(C)(C)CC3=O)NC3=C2C(=O)CC(C)(C)C3)cc(Br)c1OC	0	-	-	-	-	-
COc1ccccc1/C=c1\sc2nc(-c3ccc(C)cc3)nn2c1=O	0	-	-	-	-	-
CCCCCCNC(=O)C(C#N)c1nc2ccccc2nc1N1CCCC1 (stereo unspecified)	0	0	+	0	0	0
COc1ccc2c(c1)c1nc(SCC(C)C)n(CCO)c(=O)c1n2C	0	0	+	0	0	0
O=C(O)c1cccc(S(=O)(=O)NCc2ccccc2)c1	0	-	0	-	-	-
NC1=CC(=O)c2cccc3cccc1c23	0	0	+	0	0	0
O=C(CN1CCN(C(c2ccccc2)c2ccccc2)CC1)CN1C(=O)c2ccccc2C1=O	0	-	-	-	-	-
Cc1cccc(-c2noc(C(c3ccccc3)c3ccccc3)n2)c1	0	-	-	-	-	-
COc1ccccc1-c1c(C)nn2c(N3CCN(c4ccccc4OC)CC3)cc(C)nc12	0	0	+	0	0	0
COc1ccc(Br)cc1C(=O)O	0	0	0	0	0	-
COc1ccccc1N1CCN(c2nc3ccccc3nc2C(C#N)C(=O)OC(C)C)CC1 (stereo unspecified)	0	0	+	0	0	0
CC(C)Cn1cc(C(=O)N2CCN(c3ccccn3)CC2)c2c3ccccc3n(C)c2c1=O	0	0	+	0	0	0
Cc1ccc(-c2nc3s/c(=C\c4ccco4)c(=O)n3n2)cc1	0	0	+	0	0	55

Bioassay records deposited in PubChem BioAssay by several laboratories.
